IC50, MIC and Ratio IC50 data for nine molecules are collected here from ChEMBL document CHEMBL5136970, “Influence of ring size in conformationally restricted ring I analogs of paromomycin on antiribosomal and antibacterial activity” (RSC Med Chem, 2021).

A short description of test [1]: Inhibition of human cytoplasmic ribosome Cyt 14 hybridized with Mycobacterium smegmatis ribosome assessed as inhibition of translation activity using Firefly luciferase mRNA reporter based luminescence analysis. Summed up: (§1)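 Cell-free ribosomal translation assay. IC50 reported in μM ± STD, determined in duplicate or more, with fewer replicates for a few compounds where material was limited.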

A short description of test [2]: Inhibition of human mitochondrial ribosome Mit 13 A1555G mutant hybridized with Mycobacterium smegmatis ribosome assessed as inhibition of translation activity using Firefly luciferase mRNA reporter based luminescence analysis. Summed up:
(§2)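 Cell-free ribosomal translation inhibition with IC50 reported in μM. Values were determined in duplicate or more, except for a few compounds in the mitochondrial hybrid assays, where limited material allowed fewer runs.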

The test system of test [3] is Acinetobacter baumannii. Kind of test: Antibacterial activity against Acinetobacter baumannii AG225. In kind it is functional.
In test [4] the test system is Escherichia coli. Kind of test: Antibacterial activity against Escherichia coli AG001. In kind it is functional.
The target in test [5] is Bacterial 70S ribosome. Nature of the test: Inhibition of Mycobacterium smegmatis wild type ribosomes assessed as inhibition of translation activity using Firefly luciferase mRNA reporter based luminescence analysis. It is filed as subcellular, Mycolicibacterium smegmatis. Summed up:
as §2

Test [6] concerns Pseudomonas aeruginosa. Kind of test: Antibacterial activity against Pseudomonas aeruginosa AG031. It is filed as functional.
The subject of test [7] is Staphylococcus aureus. Nature of the test: Antibacterial activity against methicillin-resistant Staphylococcus aureus AG038. In kind it is functional.
A short description of test [8]: Inhibition of human mitochondrial ribosome Mit 13 hybridized with Mycobacterium smegmatis ribosome assessed as inhibition of translation activity using Firefly luciferase mRNA reporter based luminescence analysis. Summed up: as §1
Test [9] is described as follows: Selectivity ratio of IC50 for inhibition of human mitochondrial ribosome Mit 13 A1555G mutant hybridized with Mycobacterium smegmatis ribosomes to IC50 for inhibition of Mycobacterium smegmatis wild type ribosomes.
The nature of test [10]: Selectivity ratio of IC50 for inhibition of human mitochondrial ribosome Mit 13 hybridized with Mycobacterium smegmatis ribosome to IC50 for inhibition of Mycobacterium smegmatis wild type ribosomes.
Test [11] deals with Enterobacter cloacae. Kind of test: Antibacterial activity against Enterobacter cloacae AG290. It is filed as functional.
Test [12] has as its system Klebsiella pneumoniae. Nature of the test: Antibacterial activity against Klebsiella pneumoniae AG215. In kind it is functional.
Test [13] can be described thus: Selectivity ratio of IC50 for inhibition of human cytoplasmic ribosome Cyt 14 hybridized with Mycobacterium smegmatis ribosomes to IC50 for inhibition of Mycobacterium smegmatis wild type ribosomes.

In brackets after ≈: the same amount, converted by molar mass.

What is called IC50 is the midpoint of a concentration-inhibition curve. Usually MIC stands for the least concentration at which growth counts as inhibited. Read a low MIC as greater potency.

With `NC[C@@H]1O[C@H](O[C@H]2[C@@H](O)[C@H](O[C@@H]3[C@@H](O)[C@H](N)C[C@H](N)[C@H]3O[C@H]3O[C@H](CO)[C@@H](O)[C@H](O)[C@H]3N)O[C@@H]2CO)[C@H](N)[C@@H](O)[C@@H]1O` [PAROMOMYCIN], the 50% inhibitory concentration (IC50) in test [1] is 37 µM; in [2], 12 µM; in [5], 0.033 µM; in test [8], 131 µM. Also, the MIC in test [3] is 2 µg/mL (≈ 3.25 µM); in test [4], 2 µg/mL (≈ 3.25 µM); in test [6], greater than 128 µg/mL; in [7], 2 µg/mL (≈ 3.25 µM); in test [11] it was 2 µg/mL (≈ 3.25 µM); in test [12], 1 µg/mL (≈ 1.62 µM). Besides, the Ratio IC50 in [9] turned out to be 364; in test [10] it was 3970; in test [13] it was 1120.
Turning to `C[C@@H]1C[C@H](O)[C@H]2O[C@H](O[C@H]3[C@H](O[C@@H]4O[C@H](CO)[C@@H](O[C@H]5O[C@@H](CN)[C@@H](O)[C@H](O)[C@H]5N)[C@H]4O)[C@@H](O)[C@H](N)C[C@@H]3N)[C@H](N)[C@@H](O)[C@@H]2O1`, the IC50 in [1] is 34 µM; in test [2], 20 µM; in test [5] it was 0.063 µM; in test [8], 250 µM. The MIC stood at 4 µg/mL (≈ 6.1 µM) in test [3]; 4 µg/mL (≈ 6.1 µM) in test [4]; 32 µg/mL (≈ 48.8 µM) in [6]; 4 µg/mL (≈ 6.1 µM) in test [7]; 2 µg/mL (≈ 3.05 µM) in [11]; 2 µg/mL (≈ 3.05 µM) in test [12]. The values for the Ratio IC50 in test [9], in test [10] and in test [13] were 317, 3970 and 540, respectively.
`NC[C@@H]1O[C@H](O[C@H]2[C@@H](O)[C@H](O[C@@H]3[C@@H](O)[C@H](N)C[C@H](N)[C@H]3O[C@H]3O[C@H]4[C@@H](OCC[C@H]4O)[C@H](O)[C@H]3N)O[C@@H]2CO)[C@H](N)[C@@H](O)[C@@H]1O`: the IC50 in [1] is 557 µM; in [2] it was 602 µM; in [5] it was 3.3 µM; in [8] it was 554 µM. Further, the MIC was 64 µg/mL (≈ 99.7 µM) in [3]; 128 µg/mL (≈ 199 µM) in test [4]; greater than 128 µg/mL in test [6]; 32 µg/mL (≈ 49.9 µM) in test [7]; 64 µg/mL (≈ 99.7 µM) in [11]; 64 µg/mL (≈ 99.7 µM) in test [12]. Besides, the Ratio IC50 in [9] came out at 182; in test [10] it was 168; in [13] it was 169.
For the molecule `NC[C@@H]1O[C@H](O[C@H]2[C@@H](O)[C@H](O[C@@H]3[C@@H](O)[C@H](N)C[C@H](N)[C@H]3O[C@H]3O[C@H]4[C@@H](OCCC[C@H]4O)[C@H](O)[C@H]3N)O[C@@H]2CO)[C@H](N)[C@@H](O)[C@@H]1O`, the IC50 in test [2] is 545 µM; in [5], 1.5 µM; in test [8] it was 514 µM. Further, the minimal inhibitory concentration (MIC) is 32 µg/mL (≈ 48.8 µM) in test [3]; 64 µg/mL (≈ 97.6 µM) in test [4]; greater than 128 µg/mL in test [6]; 32 µg/mL (≈ 48.8 µM) in [7]; 32 µg/mL (≈ 48.8 µM) in [11]; 32 µg/mL (≈ 48.8 µM) in test [12]. Also, the Ratio IC50 in [9] came out at 363; in test [10] it was 342.
As for `C[C@@H]1C[C@@H](O)[C@H]2O[C@H](O[C@H]3[C@H](O[C@@H]4O[C@H](CO)[C@@H](O[C@H]5O[C@@H](CN)[C@@H](O)[C@H](O)[C@H]5N)[C@H]4O)[C@@H](O)[C@H](N)C[C@@H]3N)[C@H](N)[C@@H](O)[C@@H]2O1`, the 50% inhibitory concentration (IC50) in test [1] worked out at 266 µM; in [2], 327 µM; in [5], 0.89 µM; in [8], 372 µM. Further, the minimum inhibitory concentration (MIC) in test [3] is 32 µg/mL (≈ 48.8 µM); in test [4], 32 µg/mL (≈ 48.8 µM); in test [6], greater than 128 µg/mL; in test [7] it was 32 µg/mL (≈ 48.8 µM); in [11] it was 32 µg/mL (≈ 48.8 µM); in test [12], 16 µg/mL (≈ 24.4 µM). Further, the Ratio IC50 in test [9] is 367; in [10], 418; in [13], 299.
On to `NC[C@@H]1O[C@H](O[C@H]2[C@@H](O)[C@H](O[C@@H]3[C@@H](O)[C@H](N)C[C@H](N)[C@H]3O[C@H]3O[C@H]4[C@@H](OCC[C@@H]4O)[C@H](O)[C@H]3N)O[C@@H]2CO)[C@H](N)[C@@H](O)[C@@H]1O`, for which the IC50 was determined as 120 µM in test [1], 132 µM in test [2], 0.12 µM in test [5] and 231 µM in test [8]. The minimum inhibitory concentration (MIC) in [3] is 8 µg/mL (≈ 12.5 µM); in test [4] it was 8 µg/mL (≈ 12.5 µM); in test [6], greater than 128 µg/mL; in [7], 2 µg/mL (≈ 3.12 µM); in test [11] it was 4 µg/mL (≈ 6.23 µM); in test [12] it was 4 µg/mL (≈ 6.23 µM). In addition, the Ratio IC50 came to 1100 in [9], 1920 in test [10] and 1000 in test [13].
For the molecule `NC[C@@H]1O[C@H](O[C@H]2[C@@H](O)[C@H](O[C@@H]3[C@@H](O)[C@H](N)C[C@H](N)[C@H]3O[C@H]3O[C@H]4[C@@H](OCCC[C@@H]4O)[C@H](O)[C@H]3N)O[C@@H]2CO)[C@H](N)[C@@H](O)[C@@H]1O`, the IC50 in test [1] turned out to be 56 µM; in [2], 42 µM; in test [5], 0.071 µM; in [8] it was 243 µM. The minimum inhibitory concentration (MIC) in test [3] stood at 4 µg/mL (≈ 6.1 µM); in [4] it was 4 µg/mL (≈ 6.1 µM); in test [6], 64 µg/mL (≈ 97.6 µM); in test [7] it was 2 µg/mL (≈ 3.05 µM); in test [11], 2 µg/mL (≈ 3.05 µM); in test [12] it was 2 µg/mL (≈ 3.05 µM). The results for the Ratio IC50 in test [9], in test [10] and in test [13] were 592, 3420 and 789, respectively.
`NC[C@@H]1O[C@H](O[C@H]2[C@@H](O)[C@H](O[C@@H]3[C@@H](O)[C@H](N)C[C@H](N)[C@H]3O[C@H]3O[C@H]4[C@@H](OC[C@@H]4O)[C@H](O)[C@H]3N)O[C@@H]2CO)[C@H](N)[C@@H](O)[C@@H]1O`: the IC50 in test [1] is 40 µM; in test [5], 0.13 µM; in test [8], 151 µM. The minimum inhibitory concentration (MIC) was 32 µg/mL (≈ 51 µM) in [3]; 32 µg/mL (≈ 51 µM) in [4]; greater than 128 µg/mL in test [6]; 16 µg/mL (≈ 25.5 µM) in test [7]; 32 µg/mL (≈ 51 µM) in [11]; 16 µg/mL (≈ 25.5 µM) in test [12]. Also, the Ratio IC50 in [10] was found to be 943; in test [13], 250.
In the case of `NC[C@@H]1O[C@H](O[C@H]2[C@@H](O)[C@H](O[C@@H]3[C@@H](O)[C@H](N)C[C@H](N)[C@H]3O[C@H]3O[C@H]4[C@@H](OC[C@H]4O)[C@H](O)[C@H]3N)O[C@@H]2CO)[C@H](N)[C@@H](O)[C@@H]1O`, the half-maximal inhibitory concentration (IC50) in [1] was found to be 276 µM; in test [2], 117 µM; in test [5], 0.2 µM; in test [8], 131 µM. The MIC was 8 µg/mL (≈ 12.7 µM) in test [3]; 16 µg/mL (≈ 25.5 µM) in test [4]; greater than 64 µg/mL in test [6]; 8 µg/mL (≈ 12.7 µM) in test [7]; 8 µg/mL (≈ 12.7 µM) in test [11]; 4 µg/mL (≈ 6.37 µM) in test [12]. The Ratio IC50 in test [9] came out at 585; in test [10] it was 655; in test [13], 1380.
